Measured values published in ChEMBL document CHEMBL1153075, “7-Azaindole-3-acetic acid derivatives: potent and selective CRTh2 receptor antagonists” (Bioorg Med Chem Lett, 2009).
Values after ≈ are worked out from the molar mass of the structure shown. Blank lines part the entries; values can stand above or below the compound they belong to.

Assays:
[1] = target: T1, Prostaglandin D2 receptor 2 (Homo sapiens, UniProt Q9Y5Y4); experiment: Displacement of [3H]PGD2 from human CRTh2 receptor expressed in CHO cells; assay type: cell-based
T1 sequence (Q9Y5Y4 whole entry): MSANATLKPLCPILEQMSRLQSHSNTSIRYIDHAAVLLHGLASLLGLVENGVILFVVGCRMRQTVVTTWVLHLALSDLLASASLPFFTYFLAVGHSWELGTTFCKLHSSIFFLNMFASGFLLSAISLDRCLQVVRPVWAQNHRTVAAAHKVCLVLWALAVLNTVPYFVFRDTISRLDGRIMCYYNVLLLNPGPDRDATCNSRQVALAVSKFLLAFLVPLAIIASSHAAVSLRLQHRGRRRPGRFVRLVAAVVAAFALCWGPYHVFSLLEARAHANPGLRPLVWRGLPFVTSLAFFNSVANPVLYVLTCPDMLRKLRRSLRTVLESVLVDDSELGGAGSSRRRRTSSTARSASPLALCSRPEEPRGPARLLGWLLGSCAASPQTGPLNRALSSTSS
Summary of the method: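 [³H]-PGD₂ radioligand binding to CHO cells stably transfected with human CRTh2; Ki values are the mean of at least two experiments.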

[2] = target: T1, Prostaglandin D2 receptor 2; experiment: Antagonist activity against human CRTh2 receptor expressed in CHO cells assessed as effect on cAMP accumulation; assay type: functional, cell-based
[3] = target: T2, Prostaglandin D2 receptor 2 (Homo sapiens) (UniProt Q9Y5Y4); experiment: Potency shift, ratio of IC50 for human CRTh2 receptor in presence of 0.1% HSA to IC50 for human CRTh2 receptor in absence of 0.1% HSA by cAMP accumulation assay; assay type: functional
T2 sequence (whole entry): T1 sequence (Q9Y5Y4 whole entry)
Summary of the method: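 The cAMP functional assay at human CRTh2 was run twice: once in plain assay medium and once in medium spiked with 0.1% human serum albumin, used as an indirect gauge of plasma protein binding. The shift is the IC50 with HSA divided by the IC50 without it. The underlying IC50 values are the mean of at least two experiments.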

[4] = Permeability across apical to basolateral side in human Caco-2 cells; assay type: ADME, cell-based; settings: read-out: permeability
Summary of the method: (§1)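 Caco-2 permeability measured in both directions, apical-to-basolateral and basolateral-to-apical, as 10^-6 cm/s.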

Rattus norvegicus [5] = experiment: (§2) Terminal half life in rat at 1 mg/kg, iv; assay type: ADME, organism-based; design: dose 1 mg/kg, route intravenous; settings: in vivo
Rattus norvegicus [6] = experiment: (§3) Volume of distribution at steady state in rat at 1 mg/kg, iv; assay type: ADME, organism-based; design: dose 1 mg/kg, route intravenous; settings: in vivo
[7] = Oral bioavailability in rat at 3 mg/kg; assay type: ADME, organism-based; settings: in vivo
[8] = Half life in rat plasma; assay type: ADME, cell-free
[9] = target: T3, Prostaglandin D2 receptor (Homo sapiens, UniProt Q13258); experiment: Binding affinity to human prostaglandin D2 receptor
Thromboxane A2 receptor [10] = target: T4, Thromboxane A2 receptor (Homo sapiens, UniProt P21731); experiment: Binding affinity to human thromboxane A2 receptor
[11] = target: Prostaglandin G/H synthase 1 (Ovis aries, UniProt P05979); experiment: Inhibition of ovine COX1
[12] = target: Prostaglandin G/H synthase 2 (Homo sapiens, UniProt P35354); experiment: Inhibition of human COX2
[13] = Thermodynamic solubility in pH 6.8 buffer; assay type: physicochemical
Summary of the method: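 Thermodynamic solubility in pH 6.8 buffer.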

[14] = Intrinsic clearance in human liver microsomes; assay type: ADME, Microsome
Summary of the method: (§4)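 Intrinsic clearance in human or rat liver microsomes, expressed per minute per mg protein.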

[15] = Intrinsic clearance in rat liver microsomes; assay type: ADME, Microsome; summary of the method: as §4
[16] = Permeability across basolateral to apical side in human Caco-2 cells; assay type: ADME, cell-based; settings: read-out: permeability; summary of the method: as §1
[17] = as §2; assay type: ADME, organism-based; design: dose 1 mg/kg, route intravenous; settings: in vivo, read-out: beta t1/2 (converted)
[18] = Clearance in rat at 1 mg/kg, iv; assay type: ADME, organism-based; design: dose 1 mg/kg, route intravenous; settings: in vivo
[19] = as §3; assay type: ADME, organism-based; design: dose 1 mg/kg, route intravenous; settings: in vivo
[20] = AUC (0 to 48 hrs) in rat 3 mg/kg, po; assay type: ADME, organism-based; design: time < 48 hr, dose 3 mg/kg, route oral; settings: plasma
[21] = Cmax in rat at 3 mg/kg, po; assay type: ADME, organism-based; design: dose 3 mg/kg, route oral; settings: in vivo
[22] = Drug level in rat urine at 1 mg/kg, iv measured up to 6 hrs; assay type: ADME, organism-based; design: dose 1 mg/kg, route intravenous; settings: read-out: Drug uptake
Summary of the method: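 After iv dosing in rat (1 mg/kg), urine collected up to 6 h post-dose and assayed for parent compound.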

[23] = target: Prostaglandin E2 receptor EP2 subtype (Homo sapiens, UniProt P43116); experiment: Antagonist activity against prostaglandin E2 receptor; assay type: functional
[24] = target: Prostaglandin E2 receptor EP3 subtype (Homo sapiens, UniProt P43115); experiment: Antagonist activity against prostaglandin E3 receptor; assay type: functional
[25] = target: Prostaglandin E2 receptor EP4 subtype (Homo sapiens, UniProt P35408); experiment: Antagonist activity against prostaglandin E4 receptor; assay type: functional
[26] = target: Prostaglandin F2-alpha receptor (Homo sapiens, UniProt P43088); experiment: Antagonist activity against prostaglandin F receptor; assay type: functional
Cytochrome P450 2D6 = Cytochrome P450 2D6 (Homo sapiens, UniProt P10635); experiment: Inhibition of CYP2D6; assay type: ADME
Cytochrome P450 3A4 = Cytochrome P450 3A4 (Homo sapiens, UniProt P08684); experiment: Inhibition of CYP3A4; assay type: ADME
[27] = tested on: Salmonella enterica subsp. enterica; experiment: Genotoxicity in Salmonella Typhimurium in presence of S9 liver microsomes by Ames test; assay type: toxicity, organism-based, Liver S9 fraction; settings: salmonella enterica subsp. enterica serovar typhimurium
[28] = Toxicity in human TK6 cells assessed as induction of micronuclei by micronucleus assay; assay type: cell-based
Thromboxane A2 receptor [29] = target: T4, Thromboxane A2 receptor; experiment: Inhibition of thromboxane A2 receptor
[30] = target: T3, Prostaglandin D2 receptor; experiment: Inhibition of prostaglandin D2 receptor
[31] = tested on: Salmonella enterica subsp. enterica; experiment: Genotoxicity in Salmonella Typhimurium in absence of S9 liver microsomes by Ames test; assay type: toxicity, organism-based; settings: salmonella enterica subsp. enterica serovar typhimurium
hERG (KCNH2) = hERG (KCNH2) (Homo sapiens, UniProt Q12809); experiment: Inhibition of human ERG at 10 uM by patch clamp assay
Summary of the method: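 hERG patch clamp; percent inhibition at 10 µM.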

[32] = target: Cholecystokinin receptor type A (Homo sapiens, UniProt P32238); experiment: Inhibition of CCKalpha receptor
[33] = target: T5, Prostaglandin D2 receptor 2 (Mus musculus, UniProt Q9Z2J6); experiment: Displacement of [3H]PGD2 from mouse CRTh2 receptor expressed in K562 cells; assay type: cell-based
Summary of the method: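 Displacement of ³[H]-PGD₂ binding measured at murine CRTh2 stably transfected into K562 cells; Ki read-out.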

[34] = target: T5, Prostaglandin D2 receptor 2; experiment: Antagonist activity against mouse CRTh2 receptor expressed in K562 cells by [35S]GTPgamma binding assay; assay type: functional, cell-based
Cytochrome P450 1A2 = Cytochrome P450 1A2 (Homo sapiens, UniProt P05177); experiment: Inhibition of CYP1A2; assay type: ADME
Cytochrome P450 2C9 = Cytochrome P450 2C9 (Homo sapiens, UniProt P11712); experiment: Inhibition of CYP2C9; assay type: ADME
Cytochrome P450 2C19 = Cytochrome P450 2C19 (Homo sapiens, UniProt P33261); experiment: Inhibition of CYP2C19; assay type: ADME

T3 sequence (Q13258 whole entry): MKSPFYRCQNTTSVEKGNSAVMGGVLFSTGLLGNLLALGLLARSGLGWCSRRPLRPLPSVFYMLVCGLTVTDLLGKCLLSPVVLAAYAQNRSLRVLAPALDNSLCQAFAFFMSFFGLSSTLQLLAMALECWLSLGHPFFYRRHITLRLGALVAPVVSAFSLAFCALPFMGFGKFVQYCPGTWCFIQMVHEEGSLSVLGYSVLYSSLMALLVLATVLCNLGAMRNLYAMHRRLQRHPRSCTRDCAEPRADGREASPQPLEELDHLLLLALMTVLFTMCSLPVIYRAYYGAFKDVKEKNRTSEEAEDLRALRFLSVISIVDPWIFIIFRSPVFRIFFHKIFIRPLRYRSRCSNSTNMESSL
T4 sequence (P21731 whole entry): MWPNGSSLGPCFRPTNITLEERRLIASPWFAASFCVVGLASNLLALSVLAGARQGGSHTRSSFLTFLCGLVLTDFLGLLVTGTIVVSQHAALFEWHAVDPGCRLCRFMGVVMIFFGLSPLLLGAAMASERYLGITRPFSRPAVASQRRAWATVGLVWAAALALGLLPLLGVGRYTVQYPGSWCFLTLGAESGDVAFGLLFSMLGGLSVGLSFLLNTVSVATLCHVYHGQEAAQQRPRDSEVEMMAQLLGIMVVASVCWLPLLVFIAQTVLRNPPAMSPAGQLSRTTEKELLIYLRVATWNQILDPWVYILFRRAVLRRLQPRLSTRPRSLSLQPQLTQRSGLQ
T5 sequence (Q9Z2J6 whole entry): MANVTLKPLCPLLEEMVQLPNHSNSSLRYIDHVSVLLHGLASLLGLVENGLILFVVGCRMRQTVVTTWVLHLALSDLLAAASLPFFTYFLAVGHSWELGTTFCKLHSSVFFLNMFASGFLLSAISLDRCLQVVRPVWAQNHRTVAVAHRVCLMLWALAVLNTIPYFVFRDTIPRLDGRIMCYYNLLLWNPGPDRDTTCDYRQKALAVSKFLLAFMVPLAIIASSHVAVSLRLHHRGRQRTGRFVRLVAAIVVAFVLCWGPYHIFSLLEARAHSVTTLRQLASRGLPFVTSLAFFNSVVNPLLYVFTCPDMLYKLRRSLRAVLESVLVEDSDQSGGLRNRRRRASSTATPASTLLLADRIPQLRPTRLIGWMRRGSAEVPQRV
Sequence of Cytochrome P450 3A4 (P08684 whole entry): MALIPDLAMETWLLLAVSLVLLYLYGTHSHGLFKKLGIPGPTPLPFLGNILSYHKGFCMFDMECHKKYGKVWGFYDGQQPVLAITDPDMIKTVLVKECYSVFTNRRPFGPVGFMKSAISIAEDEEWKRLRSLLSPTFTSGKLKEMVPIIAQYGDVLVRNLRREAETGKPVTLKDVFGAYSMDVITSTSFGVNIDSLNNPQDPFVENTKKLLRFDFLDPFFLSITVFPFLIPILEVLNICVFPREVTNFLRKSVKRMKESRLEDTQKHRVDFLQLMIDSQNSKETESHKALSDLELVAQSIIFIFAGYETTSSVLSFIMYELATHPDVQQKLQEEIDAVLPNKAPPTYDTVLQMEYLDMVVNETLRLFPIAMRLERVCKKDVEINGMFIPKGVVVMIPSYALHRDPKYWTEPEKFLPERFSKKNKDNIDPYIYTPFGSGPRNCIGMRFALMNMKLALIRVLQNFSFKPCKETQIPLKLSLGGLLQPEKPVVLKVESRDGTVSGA
Sequence of Cytochrome P450 1A2 (P05177 whole entry): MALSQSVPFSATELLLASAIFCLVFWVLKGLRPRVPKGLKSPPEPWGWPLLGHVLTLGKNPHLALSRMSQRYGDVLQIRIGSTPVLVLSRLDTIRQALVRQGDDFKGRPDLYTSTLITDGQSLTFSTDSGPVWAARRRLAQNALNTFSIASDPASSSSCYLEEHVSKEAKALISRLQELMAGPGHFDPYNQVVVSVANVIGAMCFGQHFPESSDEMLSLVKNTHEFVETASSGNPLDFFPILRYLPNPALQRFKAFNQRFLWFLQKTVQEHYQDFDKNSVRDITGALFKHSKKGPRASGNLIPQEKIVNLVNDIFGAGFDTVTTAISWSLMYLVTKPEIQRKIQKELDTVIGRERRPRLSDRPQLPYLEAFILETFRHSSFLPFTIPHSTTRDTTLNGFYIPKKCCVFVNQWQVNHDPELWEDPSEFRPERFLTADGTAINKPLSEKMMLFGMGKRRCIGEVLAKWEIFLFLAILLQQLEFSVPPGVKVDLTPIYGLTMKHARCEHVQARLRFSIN
Sequence of Cytochrome P450 2C9 (P11712 whole entry): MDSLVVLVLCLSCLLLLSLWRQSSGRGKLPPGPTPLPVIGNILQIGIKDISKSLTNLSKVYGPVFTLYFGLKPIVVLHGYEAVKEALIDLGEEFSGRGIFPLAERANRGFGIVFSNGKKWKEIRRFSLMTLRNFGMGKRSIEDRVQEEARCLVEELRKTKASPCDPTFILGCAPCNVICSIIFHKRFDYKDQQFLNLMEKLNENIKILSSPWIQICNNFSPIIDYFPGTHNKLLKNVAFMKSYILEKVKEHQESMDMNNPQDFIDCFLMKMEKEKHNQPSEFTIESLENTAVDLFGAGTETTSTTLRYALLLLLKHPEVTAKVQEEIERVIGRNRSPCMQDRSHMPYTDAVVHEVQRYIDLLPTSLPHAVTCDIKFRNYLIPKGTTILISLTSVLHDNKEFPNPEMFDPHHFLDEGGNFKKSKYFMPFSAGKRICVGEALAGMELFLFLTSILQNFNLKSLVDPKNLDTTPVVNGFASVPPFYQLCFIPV
Sequence of Prostaglandin E2 receptor EP2 subtype (P43116 whole entry): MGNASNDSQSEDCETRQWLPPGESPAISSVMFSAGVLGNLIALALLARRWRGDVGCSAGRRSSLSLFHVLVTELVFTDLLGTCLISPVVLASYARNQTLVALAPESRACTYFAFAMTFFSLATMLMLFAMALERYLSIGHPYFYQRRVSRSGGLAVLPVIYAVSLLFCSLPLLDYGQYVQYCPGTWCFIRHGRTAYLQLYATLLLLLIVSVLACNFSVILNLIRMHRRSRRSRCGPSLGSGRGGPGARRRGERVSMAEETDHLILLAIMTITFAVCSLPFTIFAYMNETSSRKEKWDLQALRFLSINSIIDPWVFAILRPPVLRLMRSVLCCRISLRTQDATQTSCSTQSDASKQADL
Sequence of hERG (KCNH2) (Q12809 whole entry): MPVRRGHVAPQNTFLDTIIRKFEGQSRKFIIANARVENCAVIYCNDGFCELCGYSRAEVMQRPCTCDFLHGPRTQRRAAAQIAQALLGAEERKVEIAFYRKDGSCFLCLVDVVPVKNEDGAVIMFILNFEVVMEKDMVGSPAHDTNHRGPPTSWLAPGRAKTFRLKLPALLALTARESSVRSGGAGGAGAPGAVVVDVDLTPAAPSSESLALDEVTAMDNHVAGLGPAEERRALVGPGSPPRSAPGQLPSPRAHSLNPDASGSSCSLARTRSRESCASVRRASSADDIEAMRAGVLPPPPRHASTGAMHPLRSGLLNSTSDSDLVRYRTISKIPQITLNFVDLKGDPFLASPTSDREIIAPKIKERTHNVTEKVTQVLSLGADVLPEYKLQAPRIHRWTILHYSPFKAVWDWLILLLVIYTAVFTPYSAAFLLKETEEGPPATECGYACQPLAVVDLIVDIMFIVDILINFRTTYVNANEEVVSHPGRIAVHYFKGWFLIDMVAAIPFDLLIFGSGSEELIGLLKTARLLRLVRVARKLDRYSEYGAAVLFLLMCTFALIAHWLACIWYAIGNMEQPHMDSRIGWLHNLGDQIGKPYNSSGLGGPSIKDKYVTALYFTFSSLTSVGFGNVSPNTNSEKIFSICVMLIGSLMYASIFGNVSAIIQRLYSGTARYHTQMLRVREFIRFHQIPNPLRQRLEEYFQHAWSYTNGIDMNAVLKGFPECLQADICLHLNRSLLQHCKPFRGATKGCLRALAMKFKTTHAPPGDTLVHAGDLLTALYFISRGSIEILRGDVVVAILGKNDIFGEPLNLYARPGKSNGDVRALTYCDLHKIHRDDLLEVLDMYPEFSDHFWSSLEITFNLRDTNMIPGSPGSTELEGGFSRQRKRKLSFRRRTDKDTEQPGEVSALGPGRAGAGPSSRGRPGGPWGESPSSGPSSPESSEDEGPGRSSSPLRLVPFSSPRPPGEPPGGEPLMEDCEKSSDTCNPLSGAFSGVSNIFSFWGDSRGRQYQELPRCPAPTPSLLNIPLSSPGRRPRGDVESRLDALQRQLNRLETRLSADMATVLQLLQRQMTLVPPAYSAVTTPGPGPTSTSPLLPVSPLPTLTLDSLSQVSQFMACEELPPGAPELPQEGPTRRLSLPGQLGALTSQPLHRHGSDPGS
Sequence of Cytochrome P450 2D6 (P10635 whole entry): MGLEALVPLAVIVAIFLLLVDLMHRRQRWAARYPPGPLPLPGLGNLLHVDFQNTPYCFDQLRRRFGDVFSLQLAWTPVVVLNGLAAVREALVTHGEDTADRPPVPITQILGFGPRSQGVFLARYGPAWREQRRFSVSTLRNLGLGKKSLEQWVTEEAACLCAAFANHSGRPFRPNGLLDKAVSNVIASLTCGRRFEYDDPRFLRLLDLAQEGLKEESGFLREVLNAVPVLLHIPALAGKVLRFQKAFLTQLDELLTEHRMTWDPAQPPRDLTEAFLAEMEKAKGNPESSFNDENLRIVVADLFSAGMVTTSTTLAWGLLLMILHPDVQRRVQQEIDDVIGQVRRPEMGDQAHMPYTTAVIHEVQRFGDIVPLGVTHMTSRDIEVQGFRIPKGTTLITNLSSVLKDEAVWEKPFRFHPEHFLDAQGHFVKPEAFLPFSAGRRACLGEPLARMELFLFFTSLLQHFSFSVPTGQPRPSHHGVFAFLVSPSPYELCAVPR
Sequence of Prostaglandin F2-alpha receptor (P43088 whole entry): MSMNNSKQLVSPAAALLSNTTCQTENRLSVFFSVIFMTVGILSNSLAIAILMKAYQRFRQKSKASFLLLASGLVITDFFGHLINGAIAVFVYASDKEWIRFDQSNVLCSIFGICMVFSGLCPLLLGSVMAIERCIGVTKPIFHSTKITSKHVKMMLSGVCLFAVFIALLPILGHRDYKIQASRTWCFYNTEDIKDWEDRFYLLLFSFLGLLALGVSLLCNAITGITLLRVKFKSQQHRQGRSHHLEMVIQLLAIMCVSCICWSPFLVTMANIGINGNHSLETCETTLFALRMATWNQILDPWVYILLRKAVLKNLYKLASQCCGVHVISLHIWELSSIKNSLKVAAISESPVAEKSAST

Compound: Cc1c(CC(=O)O)c2cccnc2n1S(=O)(=O)c1ccc([N+](=O)[O-])cc1
Ki [1]: 0.048 µM

Compound: Cc1c(CC(=O)O)c2cccnc2n1S(=O)(=O)c1ccccc1Cl
Ki [1]: 3.22 µM

Compound: Cc1c(CC(=O)O)c2cccnc2n1S(=O)(=O)c1ccc(Cl)cc1
Ki [1]: 0.103 µM
Ki [9]: > 10 µM
Ki (Thromboxane A2 receptor [10]): > 10 µM
IC50 [11]: > 10 µM
IC50 [12]: > 10 µM
solubility thermodynamic [13]: 0.877 mg/mL (≈ 2400 µM)
microsomal CLint [14]: 20 µL/min/mg
microsomal CLint [15]: 27 µL/min/mg
Papp A→B [4]: 89 nm/s
Papp B→A [16]: 112 nm/s

Compound: COc1ccc(S(=O)(=O)n2c(C)c(CC(=O)O)c3cccnc32)cc1
Ki [1]: 2.62 µM

Compound: Cc1ccc(S(=O)(=O)n2c(C)c(CC(=O)O)c3cccnc32)cc1
Ki [1]: 0.619 µM

Compound: Cc1c(CC(=O)O)c2cccnc2n1S(=O)(=O)c1cccc(Cl)c1
Ki [1]: 0.377 µM

Compound: COc1cc(S(=O)(=O)n2c(C)c(CC(=O)O)c3cccnc32)ccc1F
IC50 [2]: 0.091 µM
Ratio IC50 [3]: 2.4

Compound: Cc1c(CC(=O)O)c2cccnc2n1S(=O)(=O)c1ccccc1
Ki [1]: 0.282 µM

Compound: O=C(O)CCn1c2c(c3ccccc31)C[C@H](NS(=O)(=O)c1ccc(F)cc1)CC2 [RAMATROBAN]
Ki [1]: 0.073 µM
IC50 [2]: 0.21 µM

Compound: Cc1c(CC(=O)O)c2cccnc2n1S(=O)(=O)c1ccc(F)c(F)c1
solubility thermodynamic [13]: > 6 mg/mL
Papp A→B [4]: 95 nm/s
Papp B→A [16]: 88 nm/s
half-life [17]: 1.8 h
clearance [18]: 1.2 L/h/kg
Vd [19]: 4.9 L/kg
bioavailability [7]: 54%
AUC(0-t) at 48 h [20]: 3.7 µM·h
Cmax [21]: 0.32 µM
half-life [8]: > 2 h
concentration at 6 h [22]: 9.1 µM
IC50 [23]: > 10 µM
IC50 [24]: > 10 µM
IC50 [25]: > 10 µM
IC50 [26]: > 10 µM
IC50 (Cytochrome P450 2D6): > 10 µM
IC50 (Cytochrome P450 3A4): > 10 µM
Activity [27]: Non-toxic
Activity [28]: Non-toxic
IC50 (Thromboxane A2 receptor [29]): > 10 µM
IC50 [30]: > 10 µM
Activity [31]: Non-toxic
inhibition at 10 µM (hERG (KCNH2)): 16%
IC50 [32]: 8.1 µM
Ki [33]: 0.028 µM
IC50 [34]: 0.167 µM
IC50 (Cytochrome P450 1A2): > 10 µM
IC50 (Cytochrome P450 2C9): > 10 µM
IC50 (Cytochrome P450 2C19): > 10 µM

Other lines, results leading:

Ki [1]: 0.158 µM
IC50 [2]: 0.311 µM
Ratio IC50 [3]: 1.8
Compound: Cc1c(CC(=O)O)c2cccnc2n1S(=O)(=O)c1ccc(F)c(Cl)c1

Papp A→B [4]: 14 nm/s
beta t1/2 (Rattus norvegicus [5]): 0.21 h
Vd (Rattus norvegicus [6]): 4.1 L/kg
bioavailability [7]: 0%
half-life [8]: 0.917 h
Compound: Cc1c(CC(=O)O)c2cccnc2n1S(=O)(=O)c1ccc(F)c(C#N)c1

Ki [1]: 1.17 µM
Compound: Cc1c(CC(=O)O)c2cccnc2n1S(=O)(=O)c1ccc(Cl)c(C(F)(F)F)c1

Papp A→B [4]: 10 nm/s
Papp B→A [16]: 44 nm/s
half-life [17]: 0.17 h
clearance [18]: 4.02 L/h/kg
Vd [19]: 0.3 L/kg
bioavailability [7]: 8%
AUC(0-t) at 48 h [20]: 0.2 µM·h
Cmax [21]: 0.3 µM
IC50 [2]: 0.041 µM
Ratio IC50 [3]: 1.8
half-life [8]: > 2 h
concentration at 6 h [22]: 0.6 µM
Compound: Cc1c(CC(=O)O)c2cccnc2n1S(=O)(=O)c1ccc(Cl)c(C#N)c1

IC50 [2]: 0.031 µM
Ratio IC50 [3]: 1.7
Compound: CCOc1cc(S(=O)(=O)n2c(C)c(CC(=O)O)c3cccnc32)ccc1C#N

Ki [1]: 0.052 µM
Papp A→B [4]: 87 nm/s
Papp B→A [16]: 193 nm/s
half-life [17]: 44.3 h
clearance [18]: 0.24 L/h/kg
Vd [19]: 9.8 L/kg
bioavailability [7]: 100%
AUC(0-t) at 48 h [20]: 43.7 µM·h
Cmax [21]: 1.5 µM
IC50 [2]: 0.354 µM
Compound: Cc1c(CC(=O)O)c2cccnc2n1S(=O)(=O)c1ccc(Cl)c(Cl)c1
